# In article PMC8366898 (European journal of medicinal chemistry, 2018):
# “Also recorded” adds a separate entry of the source. Like-named read-outs stand apart in the source and are kept apart here.
# Key:
# K. pneumoniae = test: MIC, whole cell growth inhibition dose response; format: cell-based, Klebsiella pneumoniae; conditions: n=2
# A. baumannii [1] = test: MIC, whole cell growth inhibition dose response; format: cell-based, Acinetobacter baumannii; conditions: polystyrene 96-well plate, n=2
# S. aureus [2] = test: MIC, whole cell growth inhibition dose response; format: cell-based, Staphylococcus aureus; conditions: for MIC: Staphylococcus aureus, MRSA
# E. coli = test: MIC, whole cell growth inhibition dose response; format: cell-based, Escherichia coli; conditions: n=2
# five bacterial pathogens = test: Bacterial growth inhibition at single concentration, whole panel; format: cell-based; conditions: 32 μg/mL, in words
# A. baumannii [3] = test: Bacterial growth inhibition at single concentration; format: cell-based, Acinetobacter baumannii; conditions: 32 μg/mL (15–17 μM), OD600, 18 h
# S. aureus [4] = test: as above; format: cell-based, Staphylococcus aureus; conditions: 32 μg/mL (15–17 μM), OD600, 18 h; in words
# [5] = SPR binding of peptides on immobilized liposomes; conditions: POPC lipid systems, 100 μM peptide
# Liposome leakage = conditions: 20 μM peptide, CF dequenching
# Outline: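 Vesicles: 5 mg DOPC in chloroform, dried under N2, then freeze-dried 2 h to remove residual solvent. The lipid was redissolved in diethyl ether and hydrated in 10 mM HEPES, 100 mM KCl, pH 7.4, containing 50 mM carboxyfluorescein (quenching level). Peptide at 20 μM was mixed with vesicles for 3 min equilibration. Release was followed as the fluorescence dequenching rate.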
# [6] = non-binding surface 96-well plate
compound,measurement,setting,value
Colistin,MIC K. pneumoniae MDR NBS plate,K. pneumoniae; [6],0.06 µg/mL
same,MIC K. pneumoniae MDR PS plate,K. pneumoniae; polystyrene 96-well plate,0.25 µg/mL
same,MIC A. baumannii Type PS plate,A. baumannii [1],1 µg/mL
same,MIC S. aureus MRSA NBS plate,"S. aureus [2]; non-binding surface 96-well plate, n=2",>32 µg/mL
same,MIC S. aureus MRSA PS plate,"S. aureus [2]; polystyrene 96-well plate, n=2",>32 µg/mL
same,MIC E. coli FDA Control NBS plate,E. coli; [6],0.016 µg/mL
same,MIC E. coli FDA Control PS plate,E. coli; polystyrene 96-well plate,0.125 µg/mL
Cbz-(AzPro-Pro)8-(N-Methyl AzPro) [Peptide 13],antibacterial activity (growth inhibition) over the bacterial panel,five bacterial pathogens,highest activity
H-(AzPro-Pro)8-NHCH2CH2OH [Peptide 4],antibacterial activity (growth inhibition) over the bacterial panel,five bacterial pathogens,considerable loss of activity
CN[C@H](CC(C)C)C(=O)N[C@H]1C(=O)N[C@@H](CC(N)=O)C(=O)N[C@H]2C(=O)N[C@H]3C(=O)N[C@H](C(=O)N[C@H](C(=O)O)c4cc(O)cc(O)c4-c4cc3ccc4O)[C@H](O)c3ccc(c(Cl)c3)Oc3cc2cc(c3O[C@@H]2O[C@H](CO)[C@@H](O)[C@H](O)[C@H]2O[C@H]2C[C@](C)(N)[C@H](O)[C@H](C)O2)Oc2ccc(cc2Cl)[C@H]1O [Vancomycin],MIC,S. aureus [2]; read-out: MIC S. aureus MRSA NBS plate,2 µg/mL
same,MIC,S. aureus [2]; read-out: MIC S. aureus MRSA PS plate,2 µg/mL
Boc-(Pro-AzPro)4-H [Peptide 22],antibacterial activity (growth inhibition) over the bacterial panel,five bacterial pathogens,little inhibition
Formyl-(AzPro-Pro)6-NHCH2CH2OH [Peptide 6],antibacterial activity (growth inhibition) over the bacterial panel,five bacterial pathogens,largely abolishes all activity
Cbz-(AzPro-Pro)16-O^tBu [Peptide 11],antibacterial activity (growth inhibition) over the bacterial panel,five bacterial pathogens,considerable loss of activity; also recorded: drastic loss in activity
HCl.H-(Pro-AzPro)4-Cbz [Peptide 23],antibacterial activity (growth inhibition) over the bacterial panel,five bacterial pathogens,little inhibition
Boc-(Pro-AzPro)8-H.HCl [Peptide 17],A. baumannii growth inhibition,A. baumannii [3],some activity
same,S. aureus growth inhibition,S. aureus [4],some activity
Cbz-(AzPro-Pro)8-NHCH2CH2OH [Peptide 1],A. baumannii growth inhibition,A. baumannii [3],38%
same,SPR binding response,[5],showed some binding response
same,antibacterial activity (growth inhibition) over the bacterial panel,five bacterial pathogens,highest activity
same,DOPC liposome leakage,Liposome leakage,13%
Ac-(AzPro-Pro)8-NHCH2CH2OH [Peptide 2],SPR binding response,[5],showed some binding response
same,antibacterial activity (growth inhibition) over the bacterial panel,five bacterial pathogens,considerable loss of activity
Boc-(Pro-AzPro)8-Cbz [Peptide 10],SPR binding response,[5],showed some binding response
Cbz-(AzPro-Pro)8-OH [Peptide 14],antibacterial activity (growth inhibition) over the bacterial panel,five bacterial pathogens,considerable loss of activity; also recorded: largely abolishes all activity
H-(Pro-AzPro)8-H [Peptide 9],antibacterial activity (growth inhibition) over the bacterial panel,five bacterial pathogens,highest activity
Cbz-(AzPro-Pro)4-OH [Peptide 19],antibacterial activity (growth inhibition) over the bacterial panel,five bacterial pathogens,little inhibition
Formyl-(AzPro-Pro)7-NHCH2CH2OH [Peptide 5],antibacterial activity (growth inhibition) over the bacterial panel,five bacterial pathogens,largely abolishes all activity
Cbz-(AzPro-Pro)8-O^tBu [Peptide 8],SPR binding response,[5],showed some binding response
same,antibacterial activity (growth inhibition) over the bacterial panel,five bacterial pathogens,highest activity
HCl. H-(Pro-AzPro)8-Cbz [Peptide 16],A. baumannii growth inhibition,A. baumannii [3],some activity
same,S. aureus growth inhibition,S. aureus [4],some activity
H-(AzPro-Pro)4-O^tBu [Peptide 20],antibacterial activity (growth inhibition) over the bacterial panel,five bacterial pathogens,largely abolishes all activity
Cbz-(AzPro-Pro)4-O^tBu [Peptide 18],antibacterial activity (growth inhibition) over the bacterial panel,five bacterial pathogens,little inhibition
